Series [1] relates to B16-F10. In words: Cytotoxicity against mouse B16F10 cells after 24 hrs by MTT assay. It counts as functional, cell-based. The method in brief: (§1)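 B16(F10) murine melanoma cells seeded at 2 × 10³ per well in RPMI 1640 with 10% FBS, 37 °C, 5% CO₂. After 24 h, compounds added in quadruplicate at eleven concentrations (10–2000 µM), then incubated a further 24 or 48 h. MTT (0.5 mg/mL in PBS) for 3 h at 37 °C, formazan dissolved in acid–isopropanol, A570. Survival = absorbance at time t / initial absorbance × 100%.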

A short description of series [2]: Cytotoxicity against mouse NIH/3T3 cells by MTT assay. It counts as cell-based. Conditions: nih3t3. The method in brief:
(§2)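 Control lines used: NIH3T3 (ATCC) and HECa10 (lymph node-derived). Cells seeded at 2 × 10³ per well in RPMI 1640 with 10% FBS, 37 °C, 5% CO₂. Compounds added after 24 h in quadruplicate (10–2000 µM, eleven concentrations), then 24 or 48 h exposure. MTT for 3 h, formazan dissolved in acid–isopropanol, A570. Survival is percent of initial absorbance.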
(Tetrazolium dyes change colour on reduction, which living cells bring about.)

Series [3] relates to B16-F10. In words: Cytotoxicity against mouse B16F10 cells after 48 hrs by MTT assay. It counts as functional, cell-based. The method in brief:
as §1

Series [4] in a line: Cytotoxicity against mouse HECa10 cells by MTT assay. It counts as cell-based. The method in brief: as §2
Series [5] deals with B16-F10. In words: Cytotoxicity against mouse B16F10 cells at 250 uM after 48 hrs by MTT assay. Type of series: functional, cell-based. The method in brief: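 B16(F10) cells at 2 × 10³ per well in RPMI 1640 with 10% FBS, 37 °C, 5% CO₂. Compound added after 24 h in quadruplicate, with 250 µM among the tested concentrations, then incubated 48 h. MTT 0.5 mg/mL for 3 h, formazan dissolved in acid–isopropanol, read at 570 nm. Survival expressed as percent of initial absorbance.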

The structures appear in SMILES notation. Active and inactive are the calls of the source. The calls are words filed in the database; no cut-off is given here.

On to `CC(Cc1ccc(O)c(O)c1)C(=O)O` (stereo unspecified), for which the Activity result in series [1] was “Dose-dependent effect”; in series [2] it was “Toxic”; in series [3] it was “Dose-dependent effect”; in series [4], “Toxic”.
For the molecule `Cc1cc2cc(O)c(O)cc2nn1`, the result in series [1] was inactive. The Activity result in series [2] and in series [4] was “Toxic” each time. In addition, in series [3], the result was Active.
In the case of `C[C@@](Cc1ccc(O)c(O)c1)(NN)C(=O)O.O` [CARBIDOPA], the result in series [5] was Active. Further, the Activity result in series [2] and in series [4] was “Toxic” each time.

(Values after ChEMBL document CHEMBL1136960, “Oxidation of carbidopa by tyrosinase and its effect on murine melanoma” (Bioorg Med Chem Lett, 2009).)
